# In ChEMBL document CHEMBL4689842, “EUbOPEN Chemogenomics Library wave 1” (2021):
# “And” between values parts separate entries of the source, which are not always exact repeats. Equal values may be shown once.
# System: Fibroblast
# Experiment: Multiplex assay against human fibroblast
# Type: toxicity, cell-based
# Method in brief: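 Tubulin, mitochondrial-mass and membrane-permeability phenotypes are per cents of healthy-nucleus cells. Cells were gated by CellPathfinder machine learning into Hoechst high-intensity objects or normal cells, normal cells into healthy, pyknosed or fragmented nuclei, and pyknosed cells into mitotic or apoptotic. Before that, live cells stained at seeding with Hoechst33342, BioTracker Green Microtubule Cytoskeleton Dye, MitoTracker Red and Annexin V Alexa Fluor 680 were imaged on a CQ1 microscope at 37°C and 5% CO2 after compound addition.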
# [1] = 12 h, 1 µM, compound concentration 1 uM, replicate 1
# [2] = 12 h, 1 µM, compound concentration 1 uM, replicate 2
# [3] = 12 h, 10 µM, compound concentration 10 uM, replicate 1
# [4] = 12 h, 10 µM, compound concentration 10 uM, replicate 2
# [5] = 24 h, 1 µM, compound concentration 1 uM, replicate 1
# [6] = 24 h, 1 µM, compound concentration 1 uM, replicate 2
# [7] = 24 h, 10 µM, compound concentration 10 uM, replicate 1
# [8] = 24 h, 10 µM, compound concentration 10 uM, replicate 2
# [9] = 48 h, 1 µM, compound concentration 1 uM, replicate 1
# [10] = 48 h, 1 µM, compound concentration 1 uM, replicate 2
# [11] = 48 h, 10 µM, compound concentration 10 uM, replicate 1
# [12] = 48 h, 10 µM, compound concentration 10 uM, replicate 2
smiles,measurement,setting,value
CN1CCN(Cc2ccc(Nc3ncc(Cl)c(Nc4ccccc4S(=O)(=O)N(C)C)n3)cc2)CC1 [DUBERMATINIB],Population Apoptotic (%),[1],54%
same,Population Fragmented Nuclei (%),[1],27%
same,Population Healthy Nuclei (%),[1],50%
same,Population Hoechst High Intensity Objects (%),[1],12%
same,Population Membrane Permeable-Phenotype (%),[1],41%
same,Population Mitochondria Different-Phenotype (%),[1],3%
same,Population Mitotic Cells (%),[1],45%
same,Population Normal (%),[1],87%
same,Population Pyknosed Nuclei (%),[1],21%
same,Population Tubulin-Different-Phenotype (%),[1],41%
same,Total Cell Count,[1],126
same,Population Apoptotic (%),[2],100%
same,Population Fragmented Nuclei (%),[2],13%
same,Population Healthy Nuclei (%),[2],83%
same,Population Hoechst High Intensity Objects (%),[2],10%
same,Population Membrane Permeable-Phenotype (%),[2],4%
same,Population Mitochondria Different-Phenotype (%),[2],16%
same,Population Mitotic Cells (%),[2],0%
same,Population Normal (%),[2],89%
same,Population Pyknosed Nuclei (%),[2],2%
same,Population Tubulin-Different-Phenotype (%),[2],11%
same,Total Cell Count,[2],65
same,Population Apoptotic (%),[3],72%
same,Population Fragmented Nuclei (%),[3],18%
same,Population Healthy Nuclei (%),[3],57%
same,Population Hoechst High Intensity Objects (%),[3],14%
same,Population Membrane Permeable-Phenotype (%),[3],22%
same,Population Mitochondria Different-Phenotype (%),[3],11%
same,Population Mitotic Cells (%),[3],28%
same,Population Normal (%),[3],85%
same,Population Pyknosed Nuclei (%),[3],23%
same,Population Tubulin-Different-Phenotype (%),[3],56%
same,Total Cell Count,[3],125
same,Population Apoptotic (%),[4],73%
same,Population Fragmented Nuclei (%),[4],45%
same,Population Healthy Nuclei (%),[4],31%
same,Population Hoechst High Intensity Objects (%),[4],9%
same,Population Membrane Permeable-Phenotype (%),[4],28%
same,Population Mitochondria Different-Phenotype (%),[4],38%
same,Population Mitotic Cells (%),[4],26%
same,Population Normal (%),[4],90%
same,Population Pyknosed Nuclei (%),[4],22%
same,Population Tubulin-Different-Phenotype (%),[4],42%
same,Total Cell Count,[4],91
same,Population Apoptotic (%),[5],70%
same,Population Fragmented Nuclei (%),[5],28%
same,Population Healthy Nuclei (%),[5],57%
same,Population Hoechst High Intensity Objects (%),[5],11%
same,Population Membrane Permeable-Phenotype (%),[5],31%
same,Population Mitochondria Different-Phenotype (%),[5],5%
same,Population Mitotic Cells (%),[5],29%
same,Population Normal (%),[5],88%
same,Population Pyknosed Nuclei (%),[5],14%
same,Population Tubulin-Different-Phenotype (%),[5],37%
same,Total Cell Count,[5],137
same,Population Apoptotic (%),[6],0%
same,Population Fragmented Nuclei (%),[6],11%
same,Population Healthy Nuclei (%),[6],83%
same,Population Hoechst High Intensity Objects (%),[6],6%
same,Population Membrane Permeable-Phenotype (%),[6],4%
same,Population Mitochondria Different-Phenotype (%),[6],36%
same,Population Mitotic Cells (%),[6],100%
same,Population Normal (%),[6],93%
same,Population Pyknosed Nuclei (%),[6],4%
same,Population Tubulin-Different-Phenotype (%),[6],14%
same,Total Cell Count,[6],70
same,Population Apoptotic (%),[7],42%
same,Population Fragmented Nuclei (%),[7],23%
same,Population Healthy Nuclei (%),[7],55%
same,Population Hoechst High Intensity Objects (%),[7],15%
same,Population Membrane Permeable-Phenotype (%),[7],12%
same,Population Mitochondria Different-Phenotype (%),[7],16%
same,Population Mitotic Cells (%),[7],57%
same,Population Normal (%),[7],84%
same,Population Pyknosed Nuclei (%),[7],21%
same,Population Tubulin-Different-Phenotype (%),[7],61%
same,Total Cell Count,[7],116
same,Population Apoptotic (%),[8],95%
same,Population Fragmented Nuclei (%),[8],30%
same,Population Healthy Nuclei (%),[8],33%
same,Population Hoechst High Intensity Objects (%),[8],14%
same,Population Membrane Permeable-Phenotype (%),[8],55%
same,Population Mitochondria Different-Phenotype (%),[8],55%
same,Population Mitotic Cells (%),[8],4%
same,Population Normal (%),[8],85%
same,Population Pyknosed Nuclei (%),[8],36%
same,Population Tubulin-Different-Phenotype (%),[8],65%
same,Total Cell Count,[8],87
same,Population Apoptotic (%),[9],62%
same,Population Fragmented Nuclei (%),[9],39%
same,Population Healthy Nuclei (%),[9],46%
same,Population Hoechst High Intensity Objects (%),[9],10%
same,Population Membrane Permeable-Phenotype (%),[9],22%
same,Population Mitochondria Different-Phenotype (%),[9],7%
same,Population Mitotic Cells (%),[9],37%
same,Population Normal (%),[9],89%
same,Population Pyknosed Nuclei (%),[9],13%
same,Population Tubulin-Different-Phenotype (%),[9],40%
same,Total Cell Count,[9],129
same,Population Apoptotic (%),[10],66%
same,Population Fragmented Nuclei (%),[10],30%
same,Population Healthy Nuclei (%),[10],67%
same,Population Hoechst High Intensity Objects (%),[10],4%
same,Population Membrane Permeable-Phenotype (%),[10],24%
same,Population Mitochondria Different-Phenotype (%),[10],5%
same,Population Mitotic Cells (%),[10],33%
same,Population Normal (%),[10],95%
same,Population Pyknosed Nuclei (%),[10],2%
same,Population Tubulin-Different-Phenotype (%),[10],41%
same,Total Cell Count,[10],115
same,Population Apoptotic (%),[11],53%
same,Population Fragmented Nuclei (%),[11],39%
same,Population Healthy Nuclei (%),[11],36%
same,Population Hoechst High Intensity Objects (%),[11],13%
same,Population Membrane Permeable-Phenotype (%),[11],31%
same,Population Mitochondria Different-Phenotype (%),[11],21%
same,Population Mitotic Cells (%),[11],46%
same,Population Normal (%),[11],86%
same,Population Pyknosed Nuclei (%),[11],24%
same,Population Tubulin-Different-Phenotype (%),[11],73%
same,Total Cell Count,[11],122
same,Population Apoptotic (%),[12],50%
same,Population Fragmented Nuclei (%),[12],43%
same,Population Healthy Nuclei (%),[12],44%
same,Population Hoechst High Intensity Objects (%),[12],16%
same,Population Membrane Permeable-Phenotype (%),[12],32%
same,Population Mitochondria Different-Phenotype (%),[12],19%
same,Population Mitotic Cells (%),[12],50%
same,Population Normal (%),[12],83%
same,Population Pyknosed Nuclei (%),[12],11%
same,Population Tubulin-Different-Phenotype (%),[12],48%
same,Total Cell Count,[12],83
CN1CCN(Cc2cc(NC(=O)c3ccc4c(c3)CN(c3ccccc3)CC4)cc(C(F)(F)F)c2)CC1,Population Apoptotic (%),[1],72% and 64%
same,Population Fragmented Nuclei (%),[1],42% and 27%
same,Population Healthy Nuclei (%),[1],43% and 53%
same,Population Hoechst High Intensity Objects (%),[1],27% and 18%
same,Population Membrane Permeable-Phenotype (%),[1],4% and 12%
same,Population Mitochondria Different-Phenotype (%),[1],6% and 7%
same,Population Mitotic Cells (%),[1],27% and 35%
same,Population Normal (%),[1],72% and 81%
same,Population Pyknosed Nuclei (%),[1],14% and 19%
same,Population Tubulin-Different-Phenotype (%),[1],30% and 14%
same,Total Cell Count,[1],315 and 180
same,Population Apoptotic (%),[2],75% and 40%
same,Population Fragmented Nuclei (%),[2],55% and 53%
same,Population Healthy Nuclei (%),[2],37% and 39%
same,Population Hoechst High Intensity Objects (%),[2],36% and 35%
same,Population Mitochondria Different-Phenotype (%),[2],13% and 31%
same,Population Mitotic Cells (%),[2],25% and 60%
same,Population Normal (%),[2],63% and 64%
same,Population Pyknosed Nuclei (%),[2],6%
same,Total Cell Count,[2],92 and 114
same,Population Apoptotic (%),[5],74% and 57%
same,Population Fragmented Nuclei (%),[5],33% and 27%
same,Population Healthy Nuclei (%),[5],52% and 58%
same,Population Hoechst High Intensity Objects (%),[5],41% and 15%
same,Population Membrane Permeable-Phenotype (%),[5],6% and 4%
same,Population Mitochondria Different-Phenotype (%),[5],25% and 10%
same,Population Mitotic Cells (%),[5],25% and 42%
same,Population Normal (%),[5],58% and 84%
same,Population Pyknosed Nuclei (%),[5],14% and 13%
same,Total Cell Count,[5],365 and 178
same,Population Apoptotic (%),[6],100% and 40%
same,Population Fragmented Nuclei (%),[6],57% and 61%
same,Population Healthy Nuclei (%),[6],33% and 32%
same,Population Hoechst High Intensity Objects (%),[6],39% and 37%
same,Population Membrane Permeable-Phenotype (%),[6],21% and 12%
same,Population Mitochondria Different-Phenotype (%),[6],15% and 16%
same,Population Normal (%),[6],60% and 62%
same,Population Pyknosed Nuclei (%),[6],8% and 6%
same,Population Tubulin-Different-Phenotype (%),[6],21% and 48%
same,Total Cell Count,[6],93 and 124
